The values below come from ChEMBL document CHEMBL1132142, “Extension of the polyanionic cosalane pharmacophore as a strategy for increasing anti-HIV potency” (J Med Chem, 1999).

SMILES strings stand for the structures. pEC50: −log10 of the molar value. Bounds are passed on as bounds.

For assay [1], the system named is CEM-SS. The assay is described as follows: The compound was evaluated for cytotoxicity in CEM-SS cells. The format is functional, Homo sapiens. Put shortly:
(§1)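 Uninfected cells (CEM-SS or MT-4, per line) were incubated with the drug in a microtiter XTT assay. Viability was expressed as percent of the uninfected drug-free control. CC50 is the concentration causing 50% cell death. Triplicates were run per plate on two sister plates, and the two plate values were averaged.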

Assay [2] relates to CEM-SS. The assay is described as follows: The compound was evaluated for inhibition of cytopathic effect of HIV-1 RF in CEM-SS cells. Format: functional, cell-based, Homo sapiens. Put shortly: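 XTT-based microtiter cytoprotection assay measuring protection from HIV-1-induced cytopathic effect, read as percent of the uninfected drug-free control. EC50 is the concentration giving 50% protection in infected cultures. Results were confirmed by cell-free supernatant reverse transcriptase and p24 levels. Each plate was run in triplicate, and the EC50 values from two sister plates were averaged.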

Assay [3] relates to MT4. The assay is described as follows: The compound was evaluated for cytotoxicity in MT-4 cells. Format: functional, Homo sapiens. Put shortly: as §1
For assay [4], the system named is MT4. The assay can be described thus: The compound was evaluated for inhibition of cytopathic effect of HIV-1 IIIB in MT-4 cells. The format is functional, cell-based, Homo sapiens. On the technique in general: Damage to the host cells serves as the signal in cytopathic effect assays.
In assay [5] the test system is MT4. The assay can be described thus: The compound was evaluated for inhibition of cytopathic effect of HIV-2ROD in MT-4 cells. Format: functional, cell-based, Homo sapiens.
In assay [6] the test system is CEM-SS. The assay can be described thus: The compound was evaluated for uM. Format: functional, cell-based, Homo sapiens.

As for `CC(C)CCCC(C)[C@H]1CC[C@H]2[C@@H]3CCC4C[C@@H](CCC=C(c5cc(Cl)c(OCc6cccc([N+](=O)[O-])c6)c(C(=O)[O-])c5)c5cc(Cl)c(OCc6cccc([N+](=O)[O-])c6)c(C(=O)[O-])c5)CC[C@]4(C)[C@H]3CC[C@]12C.[Na+].[Na+]` (stereo partly specified), the Cytotoxicity in the assay on CEM-SS [1] was >316 µM; in the assay on MT4 [3], >125 µM. Also, the negative logarithm of the EC50 (pEC50) (usually the EC50 on a negative log10 scale, so that one unit is a factor of ten) with CEM-SS [2] (Homo sapiens, CEM-SS) was 4.67; with MT4 [4] (mt4), 4.32; in the assay on MT4 [5] (mt4), 4.54.

Turning to `CC(C)CCCC(C)[C@H]1CC[C@H]2[C@@H]3CCC4C[C@@H](CCC=C(c5cc(Cl)c(OCc6ccc([N+](=O)[O-])cc6)c(C(=O)O)c5)c5cc(Cl)c(OCc6ccc([N+](=O)[O-])cc6)c(C(=O)O)c5)CC[C@]4(C)[C@H]3CC[C@]12C` (stereo partly specified), the Cytotoxicity was >316 µM with CEM-SS [1] and 83 µM with MT4 [3]. In the assay with CEM-SS [6], the EC50 entry is listed as “Not Active”. Moreover, the pEC50 in the assay on MT4 [4] (Homo sapiens, MT4) is < 4.08; in the assay with MT4 [5] (mt4), < 4.08.

Regarding `CC(C)CCCC(C)[C@H]1CC[C@H]2[C@@H]3CCC4C[C@@H](CCC=C(c5cc(Cl)c(OCc6ccccc6[N+](=O)[O-])c(C(=O)[O-])c5)c5cc(Cl)c(OCc6ccccc6[N+](=O)[O-])c(C(=O)[O-])c5)CC[C@]4(C)[C@H]3CC[C@]12C.[Na+].[Na+]` (stereo partly specified), the Cytotoxicity with CEM-SS [1] was >316 µM; with MT4 [3] it was 99 µM. Besides, the pEC50 in the assay with CEM-SS [2] (Homo sapiens, CEM-SS) was 4.91; with MT4 [4] (Homo sapiens, MT4), < 3.90; in the assay with MT4 [5] (Homo sapiens, MT4), < 3.90.

With `CC(C)CCCC(C)[C@H]1CC[C@H]2[C@@H]3CCC4C[C@@H](CCC=C(c5cc(Cl)c(O)c(C(=O)O)c5)c5cc(Cl)c(O)c(C(=O)O)c5)CC[C@]4(C)[C@H]3CC[C@]12C` (stereo partly specified), the values for the Cytotoxicity with CEM-SS [1] and in the assay on MT4 [3] were >200 µM and >125 µM, respectively. Further, the pEC50 in the assay with MT4 [4] (Homo sapiens, MT4) is 5.52; with MT4 [5] (Homo sapiens, MT4), 5.40.

Turning to `CC(C)CCCC(C)[C@H]1CC[C@H]2[C@@H]3CCC4C[C@@H](CCC=C(c5cc(Cl)c(OCc6ccc([N+](=O)[O-])cc6)c(C(=O)[O-])c5)c5cc(Cl)c(OCc6ccc([N+](=O)[O-])cc6)c(C(=O)[O-])c5)CC[C@]4(C)[C@H]3CC[C@]12C.[Na+].[Na+]` (stereo partly specified), the Cytotoxicity in the assay with CEM-SS [1] is >316 µM; in the assay on MT4 [3] it was >125 µM. For the same molecule, the pEC50 in the assay on CEM-SS [2] (Homo sapiens, CEM-SS) was 4.11; in the assay on MT4 [4] (mt4), 4.10; in the assay on MT4 [5] (mt4), 4.48.

As for `CC(C)CCCC(C)[C@H]1CC[C@H]2[C@@H]3CCC4C[C@@H](CCC=C(c5cc(Cl)c(OCc6ccccc6[N+](=O)[O-])c(C(=O)O)c5)c5cc(Cl)c(OCc6ccccc6[N+](=O)[O-])c(C(=O)O)c5)CC[C@]4(C)[C@H]3CC[C@]12C` (stereo partly specified), the results for the Cytotoxicity in the assay on CEM-SS [1] and with MT4 [3] were 66 µM and 108 µM, respectively. The EC50 entry with CEM-SS [6] was “Not Active”.

Take `CC(C)CCCC(C)[C@H]1CC[C@H]2[C@@H]3CCC4C[C@@H](CCC=C(c5cc(Cl)c(OCc6cccc([N+](=O)[O-])c6)c(C(=O)O)c5)c5cc(Cl)c(OCc6cccc([N+](=O)[O-])c6)c(C(=O)O)c5)CC[C@]4(C)[C@H]3CC[C@]12C` (stereo partly specified): the Cytotoxicity with CEM-SS [1] was 16 µM; in the assay with MT4 [3], 97 µM. Besides, the EC50 entry with CEM-SS [6] was “Not Active”. In addition, the pEC50 with MT4 [4] (mt4) and with MT4 [5] (mt4) was < 3.90 each time.

Consider `CC(C)CCCC(C)[C@H]1CC[C@H]2[C@@H]3CCC4C[C@@H](CCC=C(c5cc(Cl)c(OCc6ccccc6C(=O)[O-])c(C(=O)[O-])c5)c5cc(Cl)c(OCc6ccccc6C(=O)[O-])c(C(=O)[O-])c5)CC[C@]4(C)[C@H]3CC[C@]12C.[Na+].[Na+].[Na+].[Na+]` (stereo partly specified), for which the figures for the Cytotoxicity in the assay with CEM-SS [1] and with MT4 [3] were >316 µM and 52 µM, respectively. In addition, the pEC50 is 4.75 in the assay with CEM-SS [2] (cem-ss), 4.66 in the assay on MT4 [4] (mt4) and < 4.28 in the assay with MT4 [5] (mt4).

Turning to `CC(C)CCCC(C)[C@H]1CC[C@H]2[C@@H]3CCC4C[C@@H](CCC=C(c5cc(Cl)c(OCc6cccc(C(=O)[O-])c6)c(C(=O)[O-])c5)c5cc(Cl)c(OCc6cccc(C(=O)[O-])c6)c(C(=O)[O-])c5)CC[C@]4(C)[C@H]3CC[C@]12C.[Na+].[Na+].[Na+].[Na+]` (stereo partly specified), the Cytotoxicity is >316 µM in the assay on CEM-SS [1] and 35 µM in the assay on MT4 [3]. The pEC50 was 5.12 in the assay on CEM-SS [2] (cem-ss), 5.62 with MT4 [4] (mt4) and < 4.46 in the assay with MT4 [5] (mt4).

In the case of `CC(C)CCCC(C)[C@H]1CC[C@H]2[C@@H]3CCC4C[C@@H](CCC=C(c5cc(Cl)c(OCc6ccccc6C(=O)O)c(C(=O)O)c5)c5cc(Cl)c(OCc6ccccc6C(=O)O)c(C(=O)O)c5)CC[C@]4(C)[C@H]3CC[C@]12C` (stereo partly specified), the Cytotoxicity in the assay with CEM-SS [1] was >316 µM; in the assay with MT4 [3], 37 µM. For the same molecule, the pEC50 in the assay on MT4 [4] (Homo sapiens, MT4) is < 4.43; in the assay with MT4 [5] (Homo sapiens, MT4) it was < 4.43.

In the case of `CC(C)CCCC(C)[C@H]1CC[C@H]2[C@@H]3CCC4C[C@@H](CCC=C(c5cc(Cl)c(OCc6cccc(C(=O)O)c6)c(C(=O)O)c5)c5cc(Cl)c(OCc6cccc(C(=O)O)c6)c(C(=O)O)c5)CC[C@]4(C)[C@H]3CC[C@]12C` (stereo partly specified), the Cytotoxicity with CEM-SS [1] was >316 µM; in the assay with MT4 [3] it was 29 µM. Besides, the negative logarithm of the EC50 (pEC50) in the assay on CEM-SS [2] (Homo sapiens, CEM-SS) is 5.24; in the assay on MT4 [4] (Homo sapiens, MT4), 5.66; in the assay on MT4 [5] (Homo sapiens, MT4), < 4.54.
